Active and inactive are the calls of the source.
Columns and labels:
[1] = system: Rattus norvegicus; assay: Cardioprotective activity against ischemia-reperfusion injury in Sprague-Dawley rat assessed as decrease in myocardial infarct size at 1 mg/kg, iv; format: functional, organism-based; set-up: dose 1 mg/kg; conditions: Myocardium
Procedure, shortened: (§1)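 In vivo rat model: coronary artery ligated 45 min, then the ligature is loosened for 90 min of reperfusion. Compound is given as an iv bolus 5 min before reperfusion at 1, 0.5 or 0.25 mg/kg. Infarct size is expressed as a percentage of left ventricle area (IS/LV%). n = 8; compared against sham and model groups.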

[2] = system: Rattus norvegicus; assay: Cardioprotective activity against ischemia-reperfusion injury in Sprague-Dawley rat assessed as decrease in creatine kinase release at 1 mg/kg, iv; format: functional, organism-based; set-up: dose 1 mg/kg
Procedure, shortened: (§2)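 Rats undergo 45 min coronary artery occlusion followed by 90 min reperfusion. Compound is given iv 5 min before reperfusion at 1, 0.5 or 0.25 mg/kg. Prepared serum is assayed for CK, LDH and SOD activities and MDA content as injury indicators, versus sham and model groups.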

[3] = system: Rattus norvegicus; assay: Cardioprotective activity against ischemia-reperfusion injury in Sprague-Dawley rat assessed as decrease in LDH release at 1 mg/kg, iv; format: functional, organism-based; set-up: dose 1 mg/kg; procedure, shortened: as §2
[4] = system: Rattus norvegicus; assay: Cardioprotective activity against ischemia-reperfusion injury in Sprague-Dawley rat assessed as decrease in malondialdehyde at 1 mg/kg, iv; format: functional, organism-based; set-up: dose 1 mg/kg; procedure, shortened: as §2
[5] = system: Rattus norvegicus; assay: Cardioprotective activity against ischemia-reperfusion injury in Sprague-Dawley rat assessed as increase in SOD activity in serum at 1 mg/kg, iv; format: functional, organism-based; set-up: dose 1 mg/kg; procedure, shortened: as §2
[6] = species on record: Rattus norvegicus; assay: Cardioprotective activity against Langendorff perfused Sprague-Dawley rat heart assessed as increase in myocardial energy metabolism at 10 uM; format: functional, organism-based
Procedure, shortened: (§3)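 Isolated rat hearts: 20 min equilibration, then 30 min low-rate perfusion (0.5 ml/min), then 30 min reperfusion. Drug is added to the perfusate during the low-rate period only. After reperfusion, the heart tissue homogenate is assayed for Na+-K+ ATPase activity, lactate (LD) content and ATP content. n = 10; compared against sham and model groups.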

[7] = species on record: Rattus norvegicus; assay: Cardioprotective activity against Langendorff perfused Sprague-Dawley rat heart assessed as increase in relaxing coronary artery at 10 uM; format: functional, organism-based
Procedure, shortened: (§4)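 Isolated hearts are equilibrated 20 min, perfused at a low rate (0.5 ml/min) for 30 min with compound in the perfusate, then reperfused 30 min. Coronary flow at the start and at the end of reperfusion is expressed as a ratio to the end-of-equilibration value. n = 10.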

[8] = system: Rattus norvegicus; assay: Cardioprotective activity against ischemia-reperfusion injury in iv dosed Sprague-Dawley rat assessed as decrease in malondialdehyde; format: functional, organism-based; procedure, shortened: as §2
[9] = system: Rattus norvegicus; assay: Cardioprotective activity against ischemia-reperfusion injury in iv dosed Sprague-Dawley rat assessed as increase in SOD activity in serum; format: functional, organism-based; procedure, shortened: as §2
[10] = species on record: Rattus norvegicus; assay: Cardioprotective activity against Langendorff perfused Sprague-Dawley rat heart assessed as increase in coronary flow at 2 to 50 uM; format: functional, organism-based; procedure, shortened: as §4
[11] = species on record: Rattus norvegicus; assay: Cardioprotective activity against Langendorff perfused Sprague-Dawley rat heart assessed as increase in ATP content in homogenates at 2 to 50 uM; format: functional; procedure, shortened: as §3
[12] = species on record: Rattus norvegicus; assay: Cardioprotective activity against Langendorff perfused Sprague-Dawley rat heart assessed as increase in […]-K+ ATPase activity in homogenates at 2 to 50 uM; format: functional; procedure, shortened: as §3
[13] = species on record: Rattus norvegicus; assay: Cardioprotective activity against Langendorff perfused Sprague-Dawley rat heart assessed as decrease in lactic acid content in homogenates at 2 to 50 uM; format: functional; procedure, shortened: as §3
[14] = species on record: Rattus norvegicus; assay: Cardioprotective activity against Langendorff perfused Sprague-Dawley rat heart assessed as increase in myocardial energy metabolism; format: functional, organism-based; procedure, shortened: as §3
[15] = species on record: Rattus norvegicus; assay: Cardioprotective activity against Langendorff perfused Sprague-Dawley rat heart assessed as increase in relaxing coronary artery at 50 uM; format: functional, organism-based; procedure, shortened: as §4
[16] = system: Rattus norvegicus; assay: Cardioprotective activity against ischemia-reperfusion injury in iv dosed Sprague-Dawley rat assessed as decrease in myocardial infarct size; format: functional, organism-based; conditions: Myocardium; procedure, shortened: as §1
[17] = system: Rattus norvegicus; assay: Cardioprotective activity against ischemia-reperfusion injury in iv dosed Sprague-Dawley rat assessed as decrease in creatine kinase release; format: functional, organism-based; procedure, shortened: as §2
[18] = system: Rattus norvegicus; assay: Cardioprotective activity against ischemia-reperfusion injury in iv dosed Sprague-Dawley rat assessed as decrease in LDH release; format: functional, organism-based; procedure, shortened: as §2

Measured: Activity

CC(C)c1ccc(C(=O)N=C(N)N)cc1S(C)(=O)=O
active: [1] | [2] | [3] | [4] | [5] | [6] | [7]

COc1ccc(CN2CCN(Cc3ccc(C(=O)N=C(N)N)cc3[N+](=O)[O-])CC2)c(OC)c1OC
active: [8] Dose-dependent effect | [9] Dose-dependent effect | [1] | [2] | [3] | [4] | [5] | [10] | [11] | [12] | [13] | [14] Dose-dependent effect | [7] | [15] | [16] Dose-dependent effect | [17] Dose-dependent effect | [18] Dose-dependent effect
